In ChEMBL document CHEMBL1150393, “Evaluation of radiolabeled (hetero)aromatic analogues of N-(2-diethylaminoethyl)-4-iodobenzamide for imaging and targeted radionuclide therapy of melanoma” (J Med Chem, 2008):

Legend:
Settings in all cases: in vivo
[1] = Biodistribution in tumor of C57BL/6 mouse bearing mouse B16-F0 cells at 0.74 to 0.92 MBq, iv after 3 hrs; type: ADME, organism-based, Neoplasm
How it was run: (§1)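 [¹²⁵I]-labelled compound given iv by tail vein (0.1 µmol per mouse) to male C57BL6 mice bearing s.c. B16-F0 flank tumours (5 × 10⁵ cells in PBS). Two mice per time point were killed by CO₂, frozen in liquid nitrogen and cut into 40 µm cryosections, eight slices per mouse. Slice radioactivity was read on a multiwire proportional counter, converted to kBq/g and reported as %ID/g.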

[2] = Biodistribution in tumor of C57BL/6 mouse bearing mouse B16-F0 cells at 0.74 to 0.92 MBq, iv after 6 hrs; type: ADME, organism-based, Neoplasm; how it was run: as §1
[3] = Biodistribution in tumor of C57BL/6 mouse bearing mouse B16-F0 cells at 0.74 to 0.92 MBq, iv after 24 hrs; type: ADME, organism-based, Neoplasm; how it was run: as §1
[4] = Ratio of drug level in tumor to liver of C57BL/6 mouse bearing mouse B16-F0 cells at 0.74 to 0.92 MBq, iv after 24 hrs; type: ADME, organism-based
How it was run: (§2)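 Tumour and organ radioactive concentrations came from whole-body cryosection counting (40 µm slices, eight per mouse, two mice per time) after tail-vein injection of the [¹²⁵I]-labelled compound (0.1 µmol) into male C57BL6 mice bearing s.c. B16-F0 melanoma. Each value is the ratio of the tumour concentration to the organ concentration.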

[5] = Ratio of drug level in tumor to lung of C57BL/6 mouse bearing mouse B16-F0 cells at 0.74 to 0.92 MBq, iv after 6 hrs; type: ADME, organism-based; how it was run: as §2
[6] = Ratio of drug level in tumor to lung of C57BL/6 mouse bearing mouse B16-F0 cells at 0.74 to 0.92 MBq, iv after 24 hrs; type: ADME, organism-based; how it was run: as §2
[7] = Ratio of drug level in tumor to brain of C57BL/6 mouse bearing mouse B16-F0 cells at 0.74 to 0.92 MBq, iv after 3 hrs; type: ADME, organism-based; how it was run: as §2
[8] = Ratio of drug level in tumor to brain of C57BL/6 mouse bearing mouse B16-F0 cells at 0.74 to 0.92 MBq, iv after 6 hrs; type: ADME, organism-based; how it was run: as §2
Brain [9] = assay: Biodistribution in brain of C57BL/6 mouse bearing mouse B16-F0 cells at 0.74 to 0.92 MBq, iv after 1 hr; type: ADME, organism-based
How it was run: (§3)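 Male C57BL6 mice with s.c. left-flank B16-F0 melanoma (5 × 10⁵ cells in PBS). Two mice per time point frozen in liquid nitrogen after CO₂ sacrifice. Eight 40 µm whole-body cryosections per mouse read by multiwire proportional counter. cpm/mm² converted to kBq/g and expressed as %ID/g.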

Brain [10] = assay: Biodistribution in brain of C57BL/6 mouse bearing mouse B16-F0 cells at 0.74 to 0.92 MBq, iv after 3 hrs; type: ADME, organism-based; how it was run: as §3
Brain [11] = assay: Biodistribution in brain of C57BL/6 mouse bearing mouse B16-F0 cells at 0.74 to 0.92 MBq, iv after 6 hrs; type: ADME, organism-based; how it was run: as §3
[12] = Biodistribution in intestinal content of C57BL/6 mouse bearing mouse B16-F0 cells at 0.74 to 0.92 MBq, iv after 3 hrs; type: ADME, organism-based; how it was run: as §3
[13] = Biodistribution in intestinal content of C57BL/6 mouse bearing mouse B16-F0 cells at 0.74 to 0.92 MBq, iv after 24 hrs; type: ADME, organism-based; how it was run: as §3
[14] = Biodistribution in Stomach content of C57BL/6 mouse bearing mouse B16-F0 cells at 0.74 to 0.92 MBq, iv after 3 hrs; type: ADME, organism-based; how it was run: as §3
[15] = Biodistribution in Stomach content of C57BL/6 mouse bearing mouse B16-F0 cells at 0.74 to 0.92 MBq, iv after 72 hrs; type: ADME, organism-based; how it was run: as §3
Liver [16] = assay: Biodistribution in liver of C57BL/6 mouse bearing mouse B16-F0 cells at 0.74 to 0.92 MBq, iv after 24 hrs; type: ADME, organism-based; how it was run: as §3
Liver [17] = assay: Biodistribution in liver of C57BL/6 mouse bearing mouse B16-F0 cells at 0.74 to 0.92 MBq, iv after 72 hrs; type: ADME, organism-based; how it was run: as §3
Muscle tissue = assay: Biodistribution in muscle of C57BL/6 mouse bearing mouse B16-F0 cells at 0.74 to 0.92 MBq, iv after 6 hrs; type: ADME, organism-based; how it was run: as §3
Pancreas [18] = assay: Biodistribution in pancreas of C57BL/6 mouse bearing mouse B16-F0 cells at 0.74 to 0.92 MBq, iv after 1 hr; type: ADME, organism-based; how it was run: as §3
Pancreas [19] = assay: Biodistribution in pancreas of C57BL/6 mouse bearing mouse B16-F0 cells at 0.74 to 0.92 MBq, iv after 3 hrs; type: ADME, organism-based; how it was run: as §3
Pancreas [20] = assay: Biodistribution in pancreas of C57BL/6 mouse bearing mouse B16-F0 cells at 0.74 to 0.92 MBq, iv after 6 hrs; type: ADME, organism-based; how it was run: as §3
Lung = assay: Biodistribution in lung of C57BL/6 mouse bearing mouse B16-F0 cells at 0.74 to 0.92 MBq, iv after 24 hrs; type: ADME, organism-based; how it was run: as §3
Spleen [21] = assay: Biodistribution in spleen of C57BL/6 mouse bearing mouse B16-F0 cells at 0.74 to 0.92 MBq, iv after 6 hrs; type: ADME, organism-based; how it was run: as §1
Spleen [22] = assay: Biodistribution in spleen of C57BL/6 mouse bearing mouse B16-F0 cells at 0.74 to 0.92 MBq, iv after 24 hrs; type: ADME, organism-based; how it was run: as §1
Spleen [23] = assay: Biodistribution in spleen of C57BL/6 mouse bearing mouse B16-F0 cells at 0.74 to 0.92 MBq, iv after 72 hrs; type: ADME, organism-based; how it was run: as §1
Kidney [24] = assay: Biodistribution in kidney of C57BL/6 mouse bearing mouse B16-F0 cells at 0.74 to 0.92 MBq, iv after 1 hr; type: ADME, organism-based; how it was run: as §3
Kidney [25] = assay: Biodistribution in kidney of C57BL/6 mouse bearing mouse B16-F0 cells at 0.74 to 0.92 MBq, iv after 6 hrs; type: ADME, organism-based; how it was run: as §3
Kidney [26] = assay: Biodistribution in kidney of C57BL/6 mouse bearing mouse B16-F0 cells at 0.74 to 0.92 MBq, iv after 24 hrs; type: ADME, organism-based; how it was run: as §3
[27] = Biodistribution in uvea of C57BL/6 mouse bearing mouse B16-F0 cells at 0.74 to 0.92 MBq, iv after 3 hrs; type: ADME, organism-based, Uveal tract; how it was run: as §1
[28] = Biodistribution in uvea of C57BL/6 mouse bearing mouse B16-F0 cells at 0.74 to 0.92 MBq, iv after 24 hrs; type: ADME, organism-based, Uveal tract; how it was run: as §1

CCN(CC)CCNC(=O)c1cc2cc([125I])ccc2[nH]1.Cl
Drug uptake [1]: 10.2 % ID/g | Drug uptake [2]: 9.8 % ID/g | Drug uptake [3]: 8.2 % ID/g | Ratio [4]: 5.07 | Ratio [5]: 5.79 | Ratio [6]: 22.05 | Ratio [7]: 3.91 | Ratio [8]: 5.38 | Drug uptake (Brain [9]): 4.84 % ID/g | Drug uptake (Brain [10]): 1.73 % ID/g | Drug uptake (Brain [11]): 0.74 % ID/g | Drug uptake [12]: 112.56 % ID/g | Drug uptake [13]: 3.31 % ID/g | Drug uptake [14]: 18.52 % ID/g | Drug uptake [15]: 0.04 % ID/g | Drug uptake (Liver [16]): 1.61 % ID/g | Drug uptake (Liver [17]): 0.61 % ID/g | Drug uptake (Muscle tissue): 0.31 % ID/g | Drug uptake (Pancreas [18]): 7.15 % ID/g | Drug uptake (Pancreas [19]): 2.48 % ID/g | Drug uptake (Pancreas [20]): 1.46 % ID/g | Drug uptake (Lung): 0.37 % ID/g | Drug uptake (Spleen [21]): 1.68 % ID/g | Drug uptake (Spleen [22]): 1.22 % ID/g | Drug uptake (Spleen [23]): 10.87 % ID/g | Drug uptake (Kidney [24]): 4.19 % ID/g | Drug uptake (Kidney [25]): 2.5 % ID/g | Drug uptake (Kidney [26]): 0.83 % ID/g | Drug uptake [27]: 12.78 % ID/g | Drug uptake [28]: 8.81 % ID/g

CCN(CC)CCNC(=O)c1ccc2cc([125I])ccc2n1.Cl.Cl
Drug uptake [1]: 25.4 % ID/g | Drug uptake [2]: 17.2 % ID/g | Drug uptake [3]: 12.1 % ID/g | Ratio [4]: 5.39 | Ratio [5]: 3.23 | Ratio [6]: 22.89 | Ratio [7]: 30.54 | Ratio [8]: 46.51 | Drug uptake (Brain [9]): 1.96 % ID/g | Drug uptake (Brain [10]): 0.83 % ID/g | Drug uptake (Brain [11]): 0.37 % ID/g | Drug uptake [12]: 20.65 % ID/g | Drug uptake [13]: 1.45 % ID/g | Drug uptake [14]: 34.72 % ID/g | Drug uptake (Liver [16]): 2.25 % ID/g | Drug uptake (Liver [17]): 1.23 % ID/g | Drug uptake (Muscle tissue): 0.95 % ID/g | Drug uptake (Pancreas [18]): 9.8 % ID/g | Drug uptake (Pancreas [19]): 6.17 % ID/g | Drug uptake (Lung): 0.53 % ID/g | Drug uptake (Spleen [21]): 7.6 % ID/g | Drug uptake (Spleen [22]): 2.66 % ID/g | Drug uptake (Spleen [23]): 1.85 % ID/g | Drug uptake (Kidney [24]): 11.82 % ID/g | Drug uptake (Kidney [25]): 7.6 % ID/g | Drug uptake (Kidney [26]): 0.34 % ID/g | Drug uptake [27]: 33.1 % ID/g | Drug uptake [28]: 22.27 % ID/g
